Results published in ChEMBL document CHEMBL2016520, “Design, synthesis, molecular docking and biological evaluation of new dithiocarbamates substituted benzimidazole and chalcones as possible chemotherapeutic agents” (Bioorg Med Chem Lett, 2012).

System: Cicer arietinum
Assay: Antimitotic activity against chick pea seeds assessed as inhibition of germinating root growth after 7 days
Assay type: functional, organism-based
Details: 168 h
How it was run: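 Seeds germinated in Petri dishes on filter paper for 7 days, with the paper moistened every 24 h with drug solution. One dish held DMSO as control and one held cisplatin as the standard. Radicle length was measured in cm on day 7, and percent growth inhibition was calculated against the mean of the DMSO-treated control.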

Structure (SMILES)	IC50 [nM]
S=C(SCc1nc2ccccc2[nH]1)N1CCOCC1	1890
S=C(SCc1nc2ccccc2[nH]1)N1CCCCC1	1660
O=C(CC(SC(=S)N1CCCCC1)c1ccccc1)c1ccccc1 (stereo not drawn)	1850
CN(C)C(=S)SC(CC(=O)c1ccccc1)c1ccccc1 (stereo not drawn)	2430
O=C(CC(SC(=S)N1CCOCC1)c1ccccc1)c1ccccc1 (stereo not drawn)	1650
CN(C)C(=S)SCc1nc2ccccc2[nH]1	2120
S=C(SCc1nc2ccccc2[nH]1)N1CCCC1	1800
CCN(CC)C(=S)SC(CC(=O)c1ccccc1)c1ccccc1 (stereo not drawn)	1840
CCN(CC)C(=S)SCc1nc2ccccc2[nH]1	1860
O=C(CC(SC(=S)N1CCCC1)c1ccccc1)c1ccccc1 (stereo not drawn)	1670
O=C(CC(SC(=S)Nc1nc2ccccc2s1)c1ccccc1)c1ccccc1 (stereo not drawn)	1520
CCCNC(=S)SCc1nc2ccccc2[nH]1	2290
CCCCNC(=S)SCc1nc2ccccc2[nH]1	2110
